Measured values: ChEMBL document CHEMBL3120102, “Structure-based design, synthesis and biological evaluation of novel anthra[1,2-d]imidazole-6,11-dione homologues as potential antitumor agents” (2013)

Columns and labels:
Format in all cases: functional
[1] = Cytotoxicity against human Hs578T cells assessed as cell growth at 10 uM after 48 hrs by SRB assay; settings: Hs-578T, read-out: Activity
OVCAR-3 = experiment: Cytotoxicity against human OVCAR3 cells assessed as cell growth at 10 uM after 48 hrs by SRB assay; settings: OVCAR-3, 48 h, read-out: Activity
Procedure, shortened: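 First stage of the NCI 60 human tumour cell line screen: a single dose is tested against every line. Cell growth is read as cellular protein by sulforhodamine B colorimetry after 48 h of drug exposure, with reference to a time-zero control and to untreated plates.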

MDA-MB-468 = experiment: Cytotoxicity against human MDA-MB-468 cells assessed as growth inhibition after 48 hrs by SRB assay
Procedure, shortened: (§1)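 NCI 60-cell-line screen, five-dose stage: each cell line exposed for 48 h to five concentrations spanning five log steps; cellular protein measured by sulforhodamine B colorimetry. A time-zero cell control and plates without drug are used to derive GI50, TGI and LC50 from log-concentration dose-response curves.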

[2] = (§2) Cytotoxicity against human Hs578T cells assessed as growth inhibition after 48 hrs by SRB assay; settings: Hs-578T
Procedure, shortened: (§3)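 NCI 60-cell-line five-dose screen at […]. Drug exposure was 48 h, followed by sulforhodamine B protein staining. GI50, TGI and LC50 were calculated against a time-zero control and untreated plates, with dose–response curves plotted from log10 concentration.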

Hs-578T = experiment: as §2; procedure, shortened: as §3
MCF7 = experiment: Cytotoxicity against human MCF7 cells assessed as growth inhibition after 48 hrs by SRB assay; procedure, shortened: as §1
DU-145 = experiment: Cytotoxicity against human DU145 cells assessed as growth inhibition after 48 hrs by SRB assay; procedure, shortened: as §3
[3] = (§4) Cytotoxicity against human UO31 cells assessed as growth inhibition after 48 hrs by SRB assay; settings: UO-31, 48 h
Procedure, shortened: (§5)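 NCI 60-cell-line screen, two stages. Five-dose testing at […]. Cellular protein measured by sulforhodamine B colorimetry after 48 h drug exposure. A time-zero control and drug-free plates are used to derive GI50, TGI and LC50 from dose-response curves plotted as log10 concentration per cell line.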

UO-31 = experiment: as §4; procedure, shortened: as §5
TK-10 = experiment: Cytotoxicity against human TK10 cells assessed as growth inhibition after 48 hrs by SRB assay; procedure, shortened: as §5
ACHN = experiment: Cytotoxicity against human ACHN cells assessed as growth inhibition after 48 hrs by SRB assay; procedure, shortened: as §3
786-0 = experiment: Cytotoxicity against human 786-0 cells assessed as growth inhibition after 48 hrs by SRB assay; procedure, shortened: as §3
[4] = (§6) Cytotoxicity against human NCI-ADR-RES cells assessed as growth inhibition after 48 hrs by SRB assay; procedure, shortened: as §1
NCI/ADR-RES = experiment: as §6; procedure, shortened: as §1
OVCAR-8 = experiment: Cytotoxicity against human OVCAR8 cells assessed as growth inhibition after 48 hrs by SRB assay; procedure, shortened: as §1
[5] = (§7) Cytotoxicity against human UACC257 cells assessed as growth inhibition after 48 hrs by SRB assay; settings: UACC-257, 48 h; procedure, shortened: as §5
UACC-257 = experiment: as §7; procedure, shortened: as §5
SK-MEL-5 = experiment: Cytotoxicity against human SK-MEL-5 cells assessed as growth inhibition after 48 hrs by SRB assay; procedure, shortened: as §1
SK-MEL-2 = experiment: Cytotoxicity against human SK-MEL-2 cells assessed as growth inhibition after 48 hrs by SRB assay; procedure, shortened: as §1
LOX IMVI = experiment: Cytotoxicity against human LOXIMVI cells assessed as growth inhibition after 48 hrs by SRB assay; procedure, shortened: as §3
U-251 = experiment: Cytotoxicity against human U251 cells assessed as growth inhibition after 48 hrs by SRB assay; procedure, shortened: as §5
SF-268 = experiment: Cytotoxicity against human SF268 cells assessed as growth inhibition after 48 hrs by SRB assay; procedure, shortened: as §1
SW-620 = experiment: Cytotoxicity against human SW620 cells assessed as growth inhibition after 48 hrs by SRB assay; procedure, shortened: as §5
HT-29 = experiment: Cytotoxicity against human HT-29 cells assessed as growth inhibition after 48 hrs by SRB assay; procedure, shortened: as §3
HCC 2998 = experiment: Cytotoxicity against human HCC2998 cells assessed as growth inhibition after 48 hrs by SRB assay; procedure, shortened: as §3
COLO 205 = experiment: Cytotoxicity against human COLO205 cells assessed as growth inhibition after 48 hrs by SRB assay; procedure, shortened: as §3
NCI-H522 = experiment: Cytotoxicity against human NCI-H522 cells assessed as growth inhibition after 48 hrs by SRB assay; procedure, shortened: as §1
[6] = (§8) Cytotoxicity against human EKVX cells assessed as growth inhibition after 48 hrs by SRB assay; procedure, shortened: as §3
EKVX = experiment: as §8; procedure, shortened: as §3
A549 = experiment: Cytotoxicity against human A549 cells assessed as growth inhibition after 48 hrs by SRB assay; procedure, shortened: as §3
K562 = experiment: Cytotoxicity against human K562 cells assessed as growth inhibition after 48 hrs by SRB assay; procedure, shortened: as §3
[7] = read-out: LC50 (the source's name)

O=C1c2ccccc2C(=O)c2c1ccc1[nH]c(=S)[nH]c21
growth at 10 µM [1]: 104%
growth at 10 µM (OVCAR-3): 86.9%

O=C1c2ccccc2C(=O)c2c1ccc1nc(SCCN3CCCC3)[nH]c21
growth inhibition (GI) (MDA-MB-468): Dose-dependent effect
GI50 (MDA-MB-468; MDA-MB-468, 48 h): 1.33 µM
LC50 (MDA-MB-468; MDA-MB-468, 48 h): 7.05 µM
TGI (MDA-MB-468; MDA-MB-468, 48 h): 3.06 µM
GI50 [2]: 6.24 µM
TGI [2]: 25.8 µM
CC50 [2, 7]: 79.9 µM
growth inhibition (GI) (Hs-578T): Dose-dependent effect
growth inhibition (GI) (MCF7): Dose-dependent effect
GI50 (MCF7; MCF7, 48 h): 1.74 µM
LC50 (concentration killing 50% of cells) (MCF7; MCF7, 48 h): 45.6 µM
TGI (MCF7; MCF7, 48 h): 7.52 µM
growth inhibition (GI) (DU-145): Dose-dependent effect
GI50 (DU-145; DU-145, 48 h): 3.42 µM
TGI (DU-145; DU-145, 48 h): 14.9 µM
CC50 (DU-145; DU-145, 48 h, read-out: LC50 (the source's name)): 39.6 µM
GI50 [3]: 2.08 µM
LC50 [3]: 44.9 µM
TGI [3]: 15.8 µM
growth inhibition (GI) (UO-31): Dose-dependent effect
growth inhibition (GI) (TK-10): Dose-dependent effect
GI50 (TK-10; TK-10, 48 h): 4.22 µM
LC50 (TK-10; TK-10, 48 h): 46.8 µM
TGI (TK-10; TK-10, 48 h): 19.1 µM
GI50 (ACHN): 2.34 µM
TGI (ACHN): 16.5 µM
growth inhibition (GI) (ACHN): Dose-dependent effect
CC50 (ACHN; [7]): 41.1 µM
growth inhibition (GI) (786-0): Dose-dependent effect
GI50 (786-0; 786-0, 48 h): 11.7 µM
LC50 (concentration causing 50% net cell kill) (786-0; 786-0, 48 h): 54.7 µM
TGI (786-0; 786-0, 48 h): 25.3 µM
GI50 [4]: 6.98 µM
LC50 (concentration causing 50% net cell kill) [4]: > 100 µM
TGI [4]: 33.7 µM
growth inhibition (GI) (NCI/ADR-RES): Dose-dependent effect
growth inhibition (GI) (OVCAR-8): Dose-dependent effect
GI50 (OVCAR-8; OVCAR-8, 48 h): 6.38 µM
LC50 (OVCAR-8; OVCAR-8, 48 h): > 100 µM
TGI (OVCAR-8; OVCAR-8, 48 h): 30.4 µM
GI50 [5]: 18 µM
LC50 [5]: 56.8 µM
TGI [5]: 31.9 µM
growth inhibition (GI) (UACC-257): Dose-dependent effect
growth inhibition (GI) (SK-MEL-5): Dose-dependent effect
GI50 (SK-MEL-5; SK-MEL-5, 48 h): 12.9 µM
LC50 (concentration killing 50% of cells relative to time zero) (SK-MEL-5; SK-MEL-5, 48 h): 54.8 µM
TGI (SK-MEL-5; SK-MEL-5, 48 h): 26.6 µM
growth inhibition (GI) (SK-MEL-2): Dose-dependent effect
GI50 (SK-MEL-2; SK-MEL-2, 48 h): 17.1 µM
LC50 (50% lethal concentration) (SK-MEL-2; SK-MEL-2, 48 h): 63.5 µM
TGI (SK-MEL-2; SK-MEL-2, 48 h): 32.9 µM
GI50 (LOX IMVI): 1.43 µM
LC50 (LOX IMVI): 6.25 µM
TGI (LOX IMVI): 2.99 µM
growth inhibition (GI) (LOX IMVI): Dose-dependent effect
growth inhibition (GI) (U-251): Dose-dependent effect
GI50 (U-251; U-251, 48 h): 6.84 µM
TGI (U-251; U-251, 48 h): 20.3 µM
CC50 (U-251; U-251, 48 h, read-out: LC50 (the source's name)): 47.1 µM
growth inhibition (GI) (SF-268): Dose-dependent effect
GI50 (SF-268; SF-268, 48 h): 9.54 µM
LC50 (concentration killing 50% of cells relative to time zero) (SF-268; SF-268, 48 h): 52.9 µM
TGI (SF-268; SF-268, 48 h): 22.8 µM
growth inhibition (GI) (SW-620): Dose-dependent effect
GI50 (SW-620; SW-620, 48 h): 1.94 µM
LC50 (SW-620; SW-620, 48 h): 19.7 µM
TGI (SW-620; SW-620, 48 h): 5.09 µM
growth inhibition (GI) (HT-29): Dose-dependent effect
GI50 (HT-29; HT-29, 48 h): 1.81 µM
TGI (HT-29; HT-29, 48 h): 4.66 µM
CC50 (HT-29; HT-29, 48 h, read-out: LC50 (the source's name)): 15.2 µM
growth inhibition (GI) (HCC 2998): Dose-dependent effect
GI50 (HCC 2998; HCC 2998, 48 h): 4.91 µM
TGI (HCC 2998; HCC 2998, 48 h): 18.5 µM
CC50 (HCC 2998; HCC 2998, 48 h, read-out: LC50 (the source's name)): 46 µM
growth inhibition (GI) (COLO 205): Dose-dependent effect
GI50 (COLO 205; COLO 205, 48 h): 3.07 µM
LC50 (COLO 205; COLO 205, 48 h): 58.6 µM
TGI (COLO 205; COLO 205, 48 h): 16.7 µM
growth inhibition (GI) (NCI-H522): Dose-dependent effect
TGI (NCI-H522; NCI-H522, 48 h): 32.5 µM
TGI [6]: 26.5 µM
growth inhibition (GI) (EKVX): Dose-dependent effect
growth inhibition (GI) (A549): Dose-dependent effect
GI50 (A549; A549, 48 h): 3.8 µM
TGI (A549; A549, 48 h): 15 µM
growth inhibition (GI) (K562): Dose-dependent effect
GI50 (K562; K562, 48 h): 1.7 µM
TGI (K562; K562, 48 h): 5.2 µM
CC50 (K562; K562, 48 h, read-out: LC50 (the source's name)): 72 µM
